Legend:
Mus musculus [1] = assay: Biodistribution in lungs of C57BL/6 mouse xenografted with mouse B16F10 cells at 3.7 MBq, iv after 1 hr by gamma-scintillation counting analysis; format: ADME, organism-based, Lung, B16-F10; conditions: in vivo
Summary of the method: (§1)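 1.0 × 10^6 B16F10 cells in PBS injected subcutaneously into the right shoulder of C57BL/6 mice, grown to 0.5 cm (~10 day). Tail-vein injection of about 3.7 MBq (100 μCi) 18F probe in PBS (0.1 M, pH 7.4). Killed at 1.0 or 2.0 h p.i. (n = 4 per group). Tissues excised, weighed and gamma-counted; uptake expressed as %ID/g, mean ± SD.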

Blood = assay: Biodistribution in blood of C57BL/6 mouse xenografted with mouse B16F10 cells at 3.7 MBq, iv after 1 hr by gamma-scintillation counting analysis; format: ADME, organism-based, B16-F10; conditions: in vivo; summary of the method: as §1
[2] = Drug uptake in tumor of C57BL/6 mouse xenografted with mouse B16F10 cells at 3.7 MBq, iv after 0.5 hrs by PET imaging analysis; format: ADME, organism-based, Neoplasm, B16-F10; conditions: in vivo
Summary of the method: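 Static small-animal PET at 0.5, 1 and 2 h after tail-vein injection of ~3.7 MBq (100 μCi) into B16F10-bearing C57BL/6 mice (n = 4 per probe). Isoflurane anesthesia, 5% induction and 2% maintenance in O2. Decay-corrected images. ROI-derived %ID/g assumes 1 g/ml density, without attenuation correction. Mean ± SD.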

Kidney [3] = assay: Drug uptake in kidney of C57BL/6 mouse xenografted with mouse B16F10 cells at 3.7 MBq, iv after 5 mins by PET imaging analysis; format: ADME, organism-based, B16-F10; conditions: in vivo
Summary of the method: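 Dynamic small-animal PET in B16F10 tumor-bearing mice (n = 4) after tail-vein injection of ~3.7 MBq (100 μCi). Scanning began ~2.0 min post-injection and ran 35 min (6×20 s, 8×60 s, 10×150 s; 24 frames). ROI counts converted to %ID/g assuming 1 g/ml tissue density. No attenuation correction.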

Nucleic Acid [4] = assay: Ratio of drug uptake in tumor to blood of C57BL/6 mouse xenografted with mouse B16F10 cells at 3.7 MBq, iv after 2 hrs by gamma-scintillation counting analysis; format: ADME, organism-based, B16-F10; conditions: tumour
Summary of the method: (§2)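 Same subcutaneous B16F10 model and tail-vein dose of about 3.7 MBq (100 μCi), n = 4 per group. Dissection at 1 or 2 h p.i. Gamma-counter %ID/g of tumor divided by that of blood, lung, liver or muscle, given as mean ± SD.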

Nucleic Acid [5] = assay: Ratio of drug uptake in tumor to liver of C57BL/6 mouse xenografted with mouse B16F10 cells at 3.7 MBq, iv after 1 hr by gamma-scintillation counting analysis; format: ADME, organism-based, B16-F10; conditions: in vivo; summary of the method: as §2
Mus musculus [6] = assay: Biodistribution in eye of C57BL/6 mouse xenografted with mouse B16F10 cells at 3.7 MBq, iv after 2 hrs by gamma-scintillation counting analysis; format: ADME, organism-based, B16-F10; conditions: in vivo; summary of the method: as §1
Bone = assay: Biodistribution in bone of C57BL/6 mouse xenografted with mouse B16F10 cells at 3.7 MBq, iv after 2 hrs by gamma-scintillation counting analysis; format: ADME, organism-based, Bone element, B16-F10; conditions: in vivo; summary of the method: as §1
Brain = assay: Biodistribution in brain of C57BL/6 mouse xenografted with mouse B16F10 cells at 3.7 MBq, iv after 2 hrs by gamma-scintillation counting analysis; format: ADME, organism-based, B16-F10; conditions: in vivo; summary of the method: as §1
Spleen = assay: Biodistribution in spleen of C57BL/6 mouse xenografted with mouse B16F10 cells at 3.7 MBq, iv after 2 hrs by gamma-scintillation counting analysis; format: ADME, organism-based, B16-F10; conditions: in vivo; summary of the method: as §1
Liver = assay: Biodistribution in liver of C57BL/6 mouse xenografted with mouse B16F10 cells at 3.7 MBq, iv after 2 hrs by gamma-scintillation counting analysis; format: ADME, organism-based, B16-F10; conditions: in vivo; summary of the method: as §1
Mus musculus [7] = assay: Biodistribution in lungs of C57BL/6 mouse xenografted with mouse B16F10 cells at 3.7 MBq, iv after 2 hrs by gamma-scintillation counting analysis; format: ADME, organism-based, Lung, B16-F10; conditions: in vivo; summary of the method: as §1
Mus musculus [8] = assay: Biodistribution in tumor of C57BL/6 mouse xenografted with mouse B16F10 cells at 3.7 MBq, iv after 2 hrs by gamma-scintillation counting analysis; format: ADME, organism-based, Neoplasm, B16-F10; conditions: in vivo; summary of the method: as §1
Mus musculus [9] = assay: Biodistribution in eye of C57BL/6 mouse xenografted with mouse B16F10 cells at 3.7 MBq, iv after 1 hr by gamma-scintillation counting analysis; format: ADME, organism-based, B16-F10; conditions: in vivo; summary of the method: as §1
Kidney [10] = assay: Biodistribution in kidney of C57BL/6 mouse xenografted with mouse B16F10 cells at 3.7 MBq, iv after 1 hr by gamma-scintillation counting analysis; format: ADME, organism-based, B16-F10; conditions: in vivo; summary of the method: as §1

Work on `CCN(CC)CCNC(=O)c1ccc([18F])cn1` yielded a Drug uptake (Mus musculus [1]) of 1.58 % ID/g, a Drug uptake (Blood) of 0.42 % ID/g and a Drug uptake [2] of 12.74 % ID/g. For the same molecule, the Drug uptake (Kidney [3]) was 24.91 % ID/g, the Ratio (Nucleic Acid [4]) was 88.25 and the Ratio (Nucleic Acid [5]) was 3.79. For the same molecule, the Drug uptake (Mus musculus [6]) was 32.83 % ID/g, the Drug uptake (Bone) was 1.72 % ID/g and the Drug uptake (Brain) was 0.42 % ID/g. It also gave a Drug uptake (Spleen) of 1.13 % ID/g, a Drug uptake (Liver) of 3.32 % ID/g and a Drug uptake (Mus musculus [7]) of 0.69 % ID/g. It also gave a Drug uptake (Mus musculus [8]) of 16.97 % ID/g, a Drug uptake (Mus musculus [9]) of 37.47 % ID/g and a Drug uptake (Kidney [10]) of 3.32 % ID/g.

Source: ChEMBL document CHEMBL2311435, “Development of 18F-labeled picolinamide probes for PET imaging of malignant melanoma” (J Med Chem, 2013)
